Experimental data as given in ChEMBL document CHEMBL1124408, “3-aminopyridazine derivatives with atypical antidepressant, serotonergic, and dopaminergic activities” (J Med Chem, 1989).

Tests used:
[1] = system: Mus musculus; assay: Antidepressant activity against reserpine induced ptosis in mice after intraperitoneal administration.; format: functional; conditions: ip
Outline: (§1)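 Female CD1 mice (18-22 g) received the drug in distilled water/gum tragacanth ip at multiple doses (7-20 mice/dose), given together with reserpine (2 mg/kg iv). One hour later, palpebral ptosis (half or more of the lid closed) was scored all-or-none. Screening dose was at most 50% of the seizure threshold dose.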

[2] = system: Mus musculus; assay: Serotonergic activity was determined by measuring the potentiation of 5-hydroxytryptophan in mice upon ip administration; format: functional
Outline: (§2)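 Drug was injected ip in distilled water/gum tragacanth to female CD1 mice (18-22 g) at multiple doses (7-20 mice/dose), 30 min before a threshold dose of L-5-HTP (200 mg/kg ip). Mice were held singly in small cages, and tremor was scored all-or-none over the 20 min after L-5-HTP.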

[3] = system: Mus musculus; assay: Ability to modify turning behavior of mice after intraperitoneal administration; format: functional; conditions: ip, read-out: MED
Outline: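 Female CD1 mice (25-30 g) were lesioned by stereotaxic injection of 6-OHDA (10 μg in 1 μL saline with 1 mg/mL ascorbic acid) into the right striatum under pentobarbitone (60 mg/kg ip). Seven days later, drug in distilled water/gum tragacanth was given ip at multiple doses (7-20 mice/dose). Ipsilateral turns were counted for 2 min starting 30 min post-dose.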

[4] = Acute toxicity in mice after intraperitoneal administration.; conditions: mouse, in vivo, ip, LD50
[5] = system: Mus musculus; assay: Compound was tested for antidepressant activity against reserpine induced ptosis in mice after intraperitoneal administration.; value ranges from 31-38; format: functional; conditions: ip; outline: as §1
[6] = system: Mus musculus; assay: Compound was tested for antidepressant activity against reserpine induced ptosis in mice after intraperitoneal administration.; value ranges from 11-16; format: functional; conditions: ip; outline: as §1
[7] = system: Mus musculus; assay: Serotonergic activity by measuring the potentiation of 5-hydroxy tryptophan in mice upon ip administration; value ranges from 3.8-4.9; format: functional; outline: as §2
[8] = system: Mus musculus; assay: Compound was tested for antidepressant activity against reserpine induced ptosis in mice after intraperitoneal administration.; value ranges from 4.0-5.7; format: functional; conditions: ip; outline: as §1
[9] = system: Mus musculus; assay: Serotonergic activity by measuring the potentiation of 5-hydroxy tryptophan in mice upon ip administration; value ranges from 4.9-6.7; format: functional; outline: as §2
[10] = system: Mus musculus; assay: Compound was tested for antidepressant activity against reserpine induced ptosis in mice after intraperitoneal administration.; value ranges from 5.9-6.7; format: functional; conditions: ip; outline: as §1
[11] = system: Mus musculus; assay: Serotonergic activity by measuring the potentiation of 5-hydroxy tryptophan in mice upon ip administration; value ranges from 3.0-4.0; format: functional; outline: as §2
[12] = Compound was tested for acute toxicity in mice after intraperitoneal administration; format: organism-based; conditions: mouse, in vivo, ip
Outline: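 Female CD1 mice in groups of 5-10 received drug or vehicle (distilled water with gum tragacanth) ip. LD50 was derived graphically.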

[13] = system: Mus musculus; assay: Compound was tested for antidepressant activity against reserpine induced ptosis in mice after intraperitoneal administration.; value ranges from 11-34; format: functional; conditions: ip; outline: as §1
[14] = system: Mus musculus; assay: Compound was tested for antidepressant activity against reserpine induced ptosis in mice after intraperitoneal administration.; value ranges from 9-12; format: functional; conditions: ip; outline: as §1
[15] = system: Mus musculus; assay: Serotonergic activity by measuring the potentiation of 5-hydroxy tryptophan in mice upon ip administration; value ranges from 1.4-2.1; format: functional; outline: as §2
[16] = system: Mus musculus; assay: Compound was tested for antidepressant activity against reserpine induced ptosis in mice after intraperitoneal administration.; value ranges from 3.2-6.3; format: functional; conditions: ip; outline: as §1
[17] = system: Mus musculus; assay: Serotonergic activity by measuring the potentiation of 5-hydroxy tryptophan in mice upon ip administration; the value ranges from 3-38; format: functional; outline: as §2
[18] = system: Mus musculus; assay: Compound was tested for antidepressant activity against reserpine induced ptosis in mice after intraperitoneal administration; 50% activity at this maximal tested dose; format: functional; conditions: ip; outline: as §1
[19] = system: Mus musculus; assay: Serotonergic activity by measuring the potentiation of 5-hydroxy tryptophan in mice upon ip administration; value ranges from 4.4-5.7; format: functional; outline: as §2
[20] = system: Mus musculus; assay: Compound was tested for antidepressant activity against reserpine induced ptosis in mice after intraperitoneal administration.; value ranges from 5.9-7.3; format: functional; conditions: ip; outline: as §1
[21] = system: Mus musculus; assay: Compound was tested for antidepressant activity against reserpine induced ptosis in mice after intraperitoneal administration; value ranges from 1.8-4.1; format: functional; conditions: ip; outline: as §1
[22] = system: Mus musculus; assay: Serotonergic activity by measuring the potentiation of 5-hydroxy tryptophan in mice upon ip administration; value ranges from 3-7.9.; format: functional; outline: as §2

Structure (SMILES) | ED50 [1] | ED50 [2] | minimal effective dose [3] | LD50 [4] | further results
CCc1cc(-c2ccccc2)nnc1NCCN1CCOCC1 | > 10 mg/kg | > 10 mg/kg | 2 mg/kg | 31 mg/kg | –
Cc1cc(C)c(NCCN2CCOCC2)nn1 | > 50 mg/kg | > 50 mg/kg | > 10 mg/kg | > 100 mg/kg | –
Cc1cc(-c2ccccc2)nnc1NC(C)CN (configuration not stated) | – | > 30 mg/kg | 2 mg/kg | > 200 mg/kg | ED50 [5]: 34 mg/kg
Cc1cc(-c2ccccc2)nnc1NCCCCN | > 50 mg/kg | > 30 mg/kg | 0.1 mg/kg | 300 mg/kg | –
NC(=O)c1cc(-c2ccccc2)nnc1NCCN1CCOCC1 | > 40 mg/kg | > 60 mg/kg | 2 mg/kg | – | –
COc1ccccc1-c1cc(C)c(NCCN2CCOCC2)nn1 | > 10 mg/kg | > 10 mg/kg | 0.5 mg/kg | 40 mg/kg | –
Cc1cc(-c2ccccc2)nnc1NCC(C)N1CCOCC1 (configuration not stated) | – | > 15 mg/kg | 2 mg/kg | 54 mg/kg | ED50 [6]: 13 mg/kg
Cc1cc(-c2ccc3ccccc3c2)nnc1NCCN1CCOCC1 | > 10 mg/kg | – | > 2 mg/kg | 23 mg/kg | –
CCCN(CCC)CCNc1nnc(-c2ccccc2)cc1C | > 30 mg/kg | > 30 mg/kg | 2 mg/kg | 76 mg/kg | –
Cc1cc(-c2cccs2)nnc1NCCN1CCOCC1 | – | – | > 10 mg/kg | 59 mg/kg | ED50 [7]: 4.2 mg/kg; ED50 [8]: 4.8 mg/kg
Cc1cc(Cc2ccccc2)nnc1NCCN1CCOCC1 | > 10 mg/kg | > 10 mg/kg | 2 mg/kg | 30 mg/kg | –
Cc1cc(-c2ccc([N+](=O)[O-])cc2)nnc1NCCN1CCOCC1 | – | – | – | 35 mg/kg | –
Cc1cc(-c2ccc(Cl)cc2)nnc1NCCN1CCOCC1 | > 10 mg/kg | – | > 2 mg/kg | 62 mg/kg | ED50 [9]: 5.8 mg/kg
Cc1cc(-c2ccccc2)nnc1NCCN1CCCC1 | > 30 mg/kg | – | – | 70 mg/kg | –
Clc1ccccc1Cc1cc(-c2ccccc2)nnc1NCCN1CCOCC1 | > 50 mg/kg | > 50 mg/kg | 10 mg/kg | 95 mg/kg | –
Cc1cc(-c2ccccc2F)nnc1NCCN1CCOCC1 | > 10 mg/kg | > 10 mg/kg | 0.5 mg/kg | 26 mg/kg | –
Cc1cc(-c2cccc3ccccc23)nnc1NCCN1CCOCC1 | > 2.5 mg/kg | > 2.5 mg/kg | 0.01 mg/kg | 7 mg/kg | –
Cc1cc(-c2cccc(Cl)c2)nnc1NCCN1CCOCC1 | > 10 mg/kg | > 10 mg/kg | > 2 mg/kg | 21 mg/kg | –
COc1ccc(-c2cc(C)c(NCCN3CCOCC3)nn2)cc1 | > 5 mg/kg | > 5 mg/kg | > 2 mg/kg | 19 mg/kg | –
c1ccc(-c2ccc(NCCN3CCOCC3)nn2)cc1 | – | – | 0.5 mg/kg | 250 mg/kg | ED50 [10]: 6 mg/kg; ED50 [11]: 3.7 mg/kg

Structure (SMILES) | ED50 [1] | ED50 [2] | minimal effective dose [3] | LD50 [4] | further results
Cc1cc(-c2ccccc2)nnc1NCCCN1CCOCC1 | > 30 mg/kg | > 25 mg/kg | 2 mg/kg | – | LD50 [12]: 66 mg/kg
Cc1cc(-c2ccccc2)nnc1NCCN1CCOCC1C (configuration not stated) | – | 30 mg/kg | > 2 mg/kg | 110 mg/kg | ED50 [13]: 20 mg/kg
Br.Br.Cc1cc(-c2cccc(O)c2)nnc1NCCN1CCOCC1 | > 50 mg/kg | > 30 mg/kg | 10 mg/kg | > 200 mg/kg | –
Cc1cc(-c2ccccc2)nnc1NCCCN | 50 mg/kg | > 30 mg/kg | 0.1 mg/kg | 300 mg/kg | –
CCOC(=O)c1cc(-c2ccccc2)nnc1NCCN1CCOCC1 | > 50 mg/kg | – | 0.5 mg/kg | 180 mg/kg | –
Cc1ccccc1-c1cc(C)c(NCCN2CCOCC2)nn1 | > 1 mg/kg | > 1 mg/kg | > 1 mg/kg | 5 mg/kg | –
Cc1cc(-c2ccc(N)cc2)nnc1NCCN1CCOCC1 | > 5 mg/kg | – | > 2 mg/kg | 15 mg/kg | –
Cc1cc(-c2ccsc2)nnc1NCCN1CCOCC1 | – | – | > 10 mg/kg | 72 mg/kg | ED50 [14]: 10 mg/kg; ED50 [15]: 1.7 mg/kg
c1ccc(-c2cc(-c3ccccc3)c(NCCN3CCOCC3)nn2)cc1 | > 50 mg/kg | > 25 mg/kg | > 2 mg/kg | 150 mg/kg | –
CCN(CC)CCNc1nnc(-c2ccccc2)cc1C | > 30 mg/kg | > 30 mg/kg | > 10 mg/kg | 80 mg/kg | –
c1ccc(-c2cc(Cc3ccc4ccccc4c3)c(NCCN3CCOCC3)nn2)cc1 | > 50 mg/kg | > 100 mg/kg | 2 mg/kg | 275 mg/kg | –
Cc1cc(C2CCCCC2)nnc1NCCN1CCOCC1 | – | – | > 10 mg/kg | 43 mg/kg | ED50 [16]: 4.5 mg/kg; ED50 [17]: 16 mg/kg
Clc1ccc(Cc2cc(-c3ccccc3)nnc2NCCN2CCOCC2)cc1 | > 30 mg/kg | > 30 mg/kg | 10 mg/kg | 180 mg/kg | –
Cc1cc(-c2ccccc2Cl)nnc1NCCN1CCOCC1 | > 5 mg/kg | – | 1 mg/kg | 7 mg/kg | –
Cc1ccc(-c2cc(C)c(NCCN3CCOCC3)nn2)cc1 | > 15 mg/kg | > 15 mg/kg | 0.5 mg/kg | 51 mg/kg | –
Cc1cccc(-c2cc(C)c(NCCN3CCOCC3)nn2)c1 | – | > 10 mg/kg | > 2 mg/kg | 23 mg/kg | ED50 [18]: 10 mg/kg
c1ccc(Cc2cc(-c3ccccc3)nnc2NCCN2CCOCC2)cc1 | > 50 mg/kg | > 50 mg/kg | 2 mg/kg | 131 mg/kg | –
N#Cc1cc(-c2ccccc2)nnc1NCCN1CCOCC1 [BAZINAPRINE] | – | – | 0.1 mg/kg | – | ED50 [19]: 5 mg/kg; ED50 [20]: 6.6 mg/kg
CN(C)CCCN1c2ccccc2CCc2ccc(Cl)cc21 [CLOMIPRAMINE] | – | – | – | – | ED50 [21]: 3.3 mg/kg; ED50 [22]: 4.8 mg/kg
Br.Br.Cc1cc(-c2ccc(O)cc2)nnc1NCCN1CCOCC1 [MOXIRAPRINE DIBROMIDE] | > 40 mg/kg | > 100 mg/kg | 0.1 mg/kg | > 300 mg/kg | –
